# Bioassay records: PubChem, Broad Institute
# Hits are enriched below; roughly 2.1% of the tested compounds scored in any of these assays.
# Xi reactivation: activators of X-chromosome reactivation in mouse fibroblasts; XiGFP mouse fibroblasts, % GFP-positive cells imaging, 3 d; cells co-treated with 5-aza-dC sensitizer; scaled so ellipticine positive control = 100%; activation, % at 7.58 µM; 360,000 compounds, 0.055% hits;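 active = mean normalized replicate activation at least 10% and every replicate at or above 10%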;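 also: 0% = median of on-plate neutral control wells and 100% = ellipticine 6 µM median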
#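 System: SV40-immortalized XiGFP fibroblast cells, line 68-5-11 / Incubation: 3-day compound exposure, then 15 min fixation at room temperature / Compound: single concentration per compound, delivered by pin transfer / Buffer or medium: DMEM plus 5-aza-dC sensitizer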
# C2C12 statin: protects C2C12 myotubes from simvastatin toxicity. ATP luminescence, 48 h; scaled: DMSO 0, geranylgeraniol control 100. rescue of ATP level, % at 7.49 µM. 330,000 compounds, 0.78% hits;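 active = mean ATP rescue above about 67%, or every replicate alone reaching that limit, limit read from the data, passing the limit was not always enough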;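 also: myotubes were challenged with 10 µM simvastatin during compound exposure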
# Cneo AK release: Cryptococcus neoformans lysis via adenylate kinase release; C. neoformans lysis, adenylate kinase release luminescence, 4 h; normalised: neutral wells 0, clomiphene wells 100; lysis activity, % at 15 µM; 360,000 compounds, 0.2% hits;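 active = mean lysis activity across replicates of at least 80%, whatever share of replicates individually reach that level; inactive = mean lysis activity below 80%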
#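 Signal: Adenylate kinase release luminescence | Assay system: Log-phase Cryptococcus neoformans yeast cells | Input: Cells at 5 × 10^6 per mL | Buffer or medium: Fresh YPD growth medium | Compound: Single dose | Schedule: Static 4 h at 37 °C with compound, 1 h detection | Controls: Clomiphene | Read-out: Luminescence rise reflecting yeast cell lysis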
# DENV2 CPE: protects cells from dengue virus 2 cytopathic effect. DENV2-infected cells, cytopathic effect rescue, plate reader. CPE inhibition, % at 9.99 µM. 350,000 compounds, 1.7% hits. AID 651640; in the data active = CPE inhibition above about 20%, passing the limit was not always enough; tested in BHK-21 cells;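 also: 0% = median of neutral control wells and 100% = median of positive control wells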
# Starred values were filed as active, the others as inactive; x = not tested or not shown; ! = not confirmed by another sample.
SMILES,Xi reactivation,C2C12 statin,Cneo AK release,DENV2 CPE
C[C@@H]1CN([C@@H](C)CO)C(=O)c2cccc(NC(=O)Nc3ccc(C(F)(F)F)cc3)c2O[C@@H]1CN(C)S(=O)(=O)c1ccccc1,-0.7,0.8,x,x
CC(=O)C1CN(S(=O)(=O)c2ccc(C)cc2)C(c2ccccc2)CC1C (stereo not given),0.0,x,x,38.5*
COc1ccc(CCNC(=O)CN2C(=O)NC3(CCCCC3)C2=O)cc1,0.1,3.6,1.6,0.8
CCC(=O)Nc1ccc2c(c1)OC[C@H](C)N(C(=O)Cc1ccccn1)C[C@@H](C)[C@H](OC)CN(C)C2=O,0.0,-8.7,0.2,1.8
O=C(C[C@@H]1C=C[C@@H](NC(=O)c2ccc(F)cc2)[C@H](CO)O1)NCCc1ccccc1,-0.1,13.4,-3.3,-9.3
COc1ccc(OC)c(-c2cc(C(=O)NCCCn3ccnc3)no2)c1,x,160.9*,x,x
CC(c1ccco1)N(C(=O)Nc1ccc(Cl)cc1)c1ccccn1 (stereo not given),x,123.7*,-2.7,x
N#C[C@@H]1N[C@H](CO)[C@@H]1c1ccc(C#Cc2ccccc2F)cc1,-0.1,-25.3,-3.7,1.8
CCNC(=O)C[C@H]1CC[C@H]2[C@H](COc3ccc(NC(=O)Cc4ccccc4)cc3C(=O)N2C)O1,0.0,5.3,6.9,9.5
CN1C(=O)c2cc(NS(=O)(=O)c3cccc(F)c3)ccc2OC[C@@H]2O[C@@H](CC(=O)O)CC[C@H]21,-0.1,-5.5,96.5*,-4.8
COCC(=O)Nc1ccc2c(c1)OC[C@H](C)N(C(=O)Cc1cccnc1)C[C@@H](C)[C@H](OC)CN(C)C2=O,0.4,x,x,26.4*
Cc1cc(C)c2c(N)c(C(=O)c3ccc(Br)cc3)oc2n1,0.2,x,x,46.4*
CO[C@H]1CN(C)C(=O)c2ccc(NC(=O)C3CC3)cc2OC[C@H](C)N(C(=O)CN(C)C)C[C@H]1C,0.2,0.0,-1.2,1.5
O=C(N[C@H]1CC[C@@H](CC(=O)N2CCOCC2)O[C@H]1CO)c1ccc2c(c1)OCO2,-0.3,-0.8,4.2,1.9
CCCCC1=CC2=CC(=O)C(C)(OC(=O)CC)C(=O)C2=CN1CCc1c[nH]c2ccccc12 (stereo not given),0.7,8.8,4.2,20.5*
CC(=O)N1c2ccc(S(=O)(=O)NCCC(=O)NCc3ccc(Cl)cc3)cc2CC1C (stereo not given),0.1,11.9,-1.3,-2.2
O=C(Oc1ccc(Cl)cc1N1C(=O)CCC1=O)c1ccco1,x,65.8*,0.7,x
Cc1cc2ncn(/N=C/c3ccc([N+](=O)[O-])o3)c2cc1C,x,86.7*,-3.0,x
COc1ccc([N+](=O)[O-])cc1NC(=O)/C=C/C(=O)O,0.7,x,9.0,65.9*
Cc1ccc(/C=N/c2sc3c(c2C#N)CCCCC3)o1,x,11.7,-0.2,x
C[C@@H]1CN([C@H](C)CO)S(=O)(=O)c2ccc(-c3ccccc3)cc2O[C@H]1CN(C)C(=O)C1CCCCC1,-0.7,-31.4,105.0*,-12.3
CC1CCN(CCOc2ccc(OCc3ccccc3)cc2)CC1,0.3,8.7,-3.9,35.6*
CC(=O)N1CCN(C(=O)c2ccc3c(c2)S(=O)(=O)c2ccccc2C3=O)CC1,0.1,-0.7,-0.9,0.5
O=C(C[C@H]1CC[C@@H](NC(=O)Nc2cc(F)ccc2F)[C@H](CO)O1)NCCCN1CCOCC1,-0.3,-5.1,-0.6,-4.0
Cc1noc(C)c1S(=O)(=O)N(C)C[C@H]1Oc2c(NC(=O)c3nc4ccccc4s3)cccc2C(=O)N([C@H](C)CO)C[C@H]1C,0.2,x,x,x
SMILES,Xi reactivation,C2C12 statin,Cneo AK release,DENV2 CPE
Cc1noc(C)c1NC(=O)N(C)C[C@H]1Oc2ccc(NS(=O)(=O)c3ccc(F)cc3)cc2CC(=O)N([C@H](C)CO)C[C@@H]1C,0.0,x,x,x
c1ccc(COc2ccc(OCCCCN3CCCC3)cc2)cc1,0.0,x,2.9,x
C[C@H]1CN([C@@H](C)CO)S(=O)(=O)c2ccc(-c3cccc(C#N)c3)cc2O[C@H]1CN(C)C(=O)c1ccncc1,-1.1,3.4,-0.2,6.5
COc1ccccc1CNC(=O)[C@@H](NC(=O)C1CCN(C(=O)[C@@H]2CCCN2C(=O)OC(C)(C)C)CC1)C(C)C,x,0.2,-2.3,60.8*
C[C@H](CO)N1C[C@H](C)[C@@H](CN(C)S(=O)(=O)c2ccccc2)OCCCC[C@H](C)Oc2ccc(NC(=O)Nc3ccc(F)cc3)cc2C1=O,0.1,x,0.6,52.2*
COc1ccc(S(=O)(=O)N(C)C[C@H]2OCCCC[C@H](C)Oc3ccc(NC(=O)NC(C)C)cc3C(=O)N([C@H](C)CO)C[C@H]2C)cc1,0.2,x,-0.4,-4.5
COc1ccccc1C#Cc1ccc([C@@H]2[C@@H](CO)N3CCCCN(C(=O)C4CCCC4)C[C@H]23)cc1,x,x,3.1,-4.4
CCCNC(=O)N1CC2(CCN(Cc3cccc(F)c3)CC2)c2c([nH]c3cc(OC)ccc23)[C@@H]1CO,0.0,x,x,6.5
C[C@H](CO)N1C[C@H](C)[C@@H](CN(C)C(=O)NC2CCCCC2)Oc2ccc(NC(=O)C3CC3)cc2C1=O,-0.4,-13.3,0.9,56.2*!
COc1ccccc1CNC(=O)C[C@H]1C[C@@H]2c3cc(NC(=O)C4CCOCC4)ccc3O[C@@H]2[C@H](CO)O1,0.2,2.5,-3.0,-3.4
COc1ccc(S(=O)(=O)N(C)C[C@H]2Oc3c(NS(=O)(=O)c4cccs4)cccc3C(=O)N([C@@H](C)CO)C[C@@H]2C)cc1,-0.2,x,x,36.0*
Cc1c(OC(C)C(=O)NCC2CCC(C(=O)O)CC2)ccc2c3c(c(=O)oc12)CCCC3 (stereo not given),0.0,94.5*,4.0,-5.3
O=C(CN1CCC(C(O)(c2ccccc2)c2ccccc2)CC1)Nc1cc(Cl)ccc1Cl,x,90.2*,1.7,2.7
CC1CCCCN1CCCNC(=O)C1CCN(c2nnc(-n3cccc3)s2)CC1 (stereo not given),0.0,0.5,-3.8,1.4
C[C@H]1CCCCO[C@H](CN(C)Cc2ccc(C(F)(F)F)cc2)[C@@H](C)CN([C@@H](C)CO)C(=O)c2cc(NS(=O)(=O)c3cn(C)cn3)ccc2O1,-0.4,x,-0.4,1.3
CCC(C(=O)NCCCN1CCOCC1)n1c2ccccc2c2nc(=O)cc(C)n21 (stereo not given),0.0,-17.3,-2.3,-4.9
O=C(O)CCC(=O)OCC1CCCCC1,x,114.2*,2.6,x
O=C(NCc1nc2ccccc2[nH]1)C1=C[C@H](C2CCCCC2)C[C@H](OCc2ccc(CO)cc2)O1,0.1,0.3,-0.1,21.1*!
CC(C)c1ccc(/C=N/N2CCN(c3ccccn3)CC2)cc1,0.0,x,-5.6,46.8*
O=[N+]([O-])c1cc2c(c(CSc3ncccn3)c1)OCOC2,0.2,x,x,3.9
N#C[C@@H]1[C@@H](c2ccc(C#Cc3ccccc3F)cc2)[C@@H](CO)N1C(=O)C1CCC1,0.0,-2.9,-2.3,51.2*
[N-]=[N+]=NCCNC(=O)Nc1ccccc1,x,x,-6.9,-2.7
CNC[C@H]1Oc2ccc(NC(=O)Cc3cn(C)c4ccccc34)cc2CC(=O)N([C@H](C)CO)C[C@H]1C,0.1,16.9,0.5,-5.4
